In ChEMBL document CHEMBL4689842, “EUbOPEN Chemogenomics Library wave 1” (2021):
Where “and” joins values, the source holds several entries; their conditions need not be identical. Equal values may be shown once.

System: Fibroblast
Test: Multiplex assay against human fibroblast
Assay type: toxicity, cell-based
Method in brief: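 Compound was added to live cells that had been stained at seeding with Hoechst33342, BioTracker Green Microtubule Cytoskeleton Dye, MitoTracker Red and Annexin V Alexa Fluor 680, and imaging followed on a CQ1 microscope at 37°C and 5% CO2. CellPathfinder machine-learning gating divided cells into Hoechst high-intensity objects or normal cells, normal cells into healthy, pyknosed or fragmented nuclei, and pyknosed cells into mitotic or apoptotic. Tubulin, mitochondrial-mass and membrane-permeability phenotypes are per cents of healthy-nucleus cells.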

[1] = 12 h, 1 µM, compound concentration 1 uM, replicate 1
[2] = 12 h, 1 µM, compound concentration 1 uM, replicate 2
[3] = 12 h, 10 µM, compound concentration 10 uM, replicate 1
[4] = 12 h, 10 µM, compound concentration 10 uM, replicate 2
[5] = 24 h, 1 µM, compound concentration 1 uM, replicate 1
[6] = 24 h, 1 µM, compound concentration 1 uM, replicate 2
[7] = 24 h, 10 µM, compound concentration 10 uM, replicate 1
[8] = 24 h, 10 µM, compound concentration 10 uM, replicate 2
[9] = 48 h, 1 µM, compound concentration 1 uM, replicate 1
[10] = 48 h, 1 µM, compound concentration 1 uM, replicate 2
[11] = 48 h, 10 µM, compound concentration 10 uM, replicate 1
[12] = 48 h, 10 µM, compound concentration 10 uM, replicate 2

SMILES: CN1CCCC(n2nc(Cc3ccc(Cl)cc3)c3ccccc3c2=O)CC1.Cl (stereo not given) [AZELASTINE HYDROCHLORIDE]
- Population Apoptotic (%) [1]: 47%
- Population Fragmented Nuclei (%) [1]: 25%
- Population Healthy Nuclei (%) [1]: 50%
- Population Hoechst High Intensity Objects (%) [1]: 11%
- Population Membrane Permeable-Phenotype (%) [1]: 26%
- Population Mitochondria Different-Phenotype (%) [1]: 9%
- Population Mitotic Cells (%) [1]: 52%
- Population Normal (%) [1]: 88%
- Population Pyknosed Nuclei (%) [1]: 23%
- Population Tubulin-Different-Phenotype (%) [1]: 65%
- Total Cell Count [1]: 92
- Population Apoptotic (%) [2]: 25%
- Population Fragmented Nuclei (%) [2]: 6%
- Population Healthy Nuclei (%) [2]: 84%
- Population Membrane Permeable-Phenotype (%) [2]: 7%
- Population Mitochondria Different-Phenotype (%) [2]: 57%
- Population Mitotic Cells (%) [2]: 75%
- Population Pyknosed Nuclei (%) [2]: 8%
- Population Tubulin-Different-Phenotype (%) [2]: 68%
- Total Cell Count [2]: 51
- Population Apoptotic (%) [3]: 74%
- Population Fragmented Nuclei (%) [3]: 26%
- Population Healthy Nuclei (%) [3]: 38%
- Population Hoechst High Intensity Objects (%) [3]: 18%
- Population Membrane Permeable-Phenotype (%) [3]: 13%
- Population Mitochondria Different-Phenotype (%) [3]: 55%
- Population Mitotic Cells (%) [3]: 25%
- Population Normal (%) [3]: 81%
- Population Pyknosed Nuclei (%) [3]: 34%
- Population Tubulin-Different-Phenotype (%) [3]: 93%
- Total Cell Count [3]: 138
- Population Apoptotic (%) [4]: 57%
- Population Fragmented Nuclei (%) [4]: 14%
- Population Healthy Nuclei (%) [4]: 70%
- Population Hoechst High Intensity Objects (%) [4]: 4%
- Population Membrane Permeable-Phenotype (%) [4]: 84%
- Population Mitochondria Different-Phenotype (%) [4]: 98%
- Population Mitotic Cells (%) [4]: 42%
- Population Normal (%) [4]: 95%
- Population Pyknosed Nuclei (%) [4]: 15%
- Population Tubulin-Different-Phenotype (%) [4]: 100%
- Total Cell Count [4]: 96
- Population Apoptotic (%) [5]: 40%
- Population Fragmented Nuclei (%) [5]: 31%
- Population Healthy Nuclei (%) [5]: 42%
- Population Hoechst High Intensity Objects (%) [5]: 10%
- Population Membrane Permeable-Phenotype (%) [5]: 36%
- Population Mitochondria Different-Phenotype (%) [5]: 11%
- Population Mitotic Cells (%) [5]: 59%
- Population Normal (%) [5]: 89%
- Population Pyknosed Nuclei (%) [5]: 25%
- Population Tubulin-Different-Phenotype (%) [5]: 66%
- Total Cell Count [5]: 95
- Population Apoptotic (%) [6]: 50%
- Population Fragmented Nuclei (%) [6]: 7%
- Population Healthy Nuclei (%) [6]: 76%
- Population Hoechst High Intensity Objects (%) [6]: 8%
- Population Membrane Permeable-Phenotype (%) [6]: 10%
- Population Mitochondria Different-Phenotype (%) [6]: 57%
- Population Mitotic Cells (%) [6]: 50%
- Population Normal (%) [6]: 91%
- Population Pyknosed Nuclei (%) [6]: 15%
- Population Tubulin-Different-Phenotype (%) [6]: 50%
- Total Cell Count [6]: 57
- Population Apoptotic (%) [7]: 84%
- Population Fragmented Nuclei (%) [7]: 32%
- Population Healthy Nuclei (%) [7]: 53%
- Population Hoechst High Intensity Objects (%) [7]: 18%
- Population Membrane Permeable-Phenotype (%) [7]: 17%
- Population Mitochondria Different-Phenotype (%) [7]: 62%
- Population Mitotic Cells (%) [7]: 15%
- Population Normal (%) [7]: 81%
- Population Pyknosed Nuclei (%) [7]: 14%
- Population Tubulin-Different-Phenotype (%) [7]: 90%
- Total Cell Count [7]: 161
- Population Apoptotic (%) [8]: 95%
- Population Fragmented Nuclei (%) [8]: 16%
- Population Healthy Nuclei (%) [8]: 58%
- Population Hoechst High Intensity Objects (%) [8]: 4%
- Population Membrane Permeable-Phenotype (%) [8]: 98%
- Population Mitochondria Different-Phenotype (%) [8]: 100%
- Population Mitotic Cells (%) [8]: 4%
- Population Normal (%) [8]: 95%
- Population Pyknosed Nuclei (%) [8]: 25%
- Population Tubulin-Different-Phenotype (%) [8]: 100%
- Total Cell Count [8]: 96
- Population Apoptotic (%) [9]: 58%
- Population Fragmented Nuclei (%) [9]: 38%
- Population Healthy Nuclei (%) [9]: 41%
- Population Hoechst High Intensity Objects (%) [9]: 11%
- Population Membrane Permeable-Phenotype (%) [9]: 28%
- Population Mitochondria Different-Phenotype (%) [9]: 11%
- Population Mitotic Cells (%) [9]: 41%
- Population Normal (%) [9]: 88%
- Population Pyknosed Nuclei (%) [9]: 20%
- Population Tubulin-Different-Phenotype (%) [9]: 54%
- Total Cell Count [9]: 95
- Population Apoptotic (%) [10]: 75%
- Population Fragmented Nuclei (%) [10]: 31%
- Population Healthy Nuclei (%) [10]: 61%
- Population Hoechst High Intensity Objects (%) [10]: 8%
- Population Membrane Permeable-Phenotype (%) [10]: 10%
- Population Mitochondria Different-Phenotype (%) [10]: 1%
- Population Mitotic Cells (%) [10]: 25%
- Population Normal (%) [10]: 91%
- Population Pyknosed Nuclei (%) [10]: 7%
- Population Tubulin-Different-Phenotype (%) [10]: 73%
- Total Cell Count [10]: 123
- Population Apoptotic (%) [11]: 90%
- Population Fragmented Nuclei (%) [11]: 40%
- Population Healthy Nuclei (%) [11]: 52%
- Population Hoechst High Intensity Objects (%) [11]: 30%
- Population Membrane Permeable-Phenotype (%) [11]: 13%
- Population Mitochondria Different-Phenotype (%) [11]: 34%
- Population Mitotic Cells (%) [11]: 10%
- Population Normal (%) [11]: 69%
- Population Pyknosed Nuclei (%) [11]: 6%
- Population Tubulin-Different-Phenotype (%) [11]: 84%
- Total Cell Count [11]: 207
- Population Apoptotic (%) [12]: 66%
- Population Fragmented Nuclei (%) [12]: 38%
- Population Healthy Nuclei (%) [12]: 57%
- Population Hoechst High Intensity Objects (%) [12]: 25%
- Population Membrane Permeable-Phenotype (%) [12]: 22%
- Population Mitochondria Different-Phenotype (%) [12]: 39%
- Population Mitotic Cells (%) [12]: 33%
- Population Normal (%) [12]: 74%
- Population Pyknosed Nuclei (%) [12]: 3%
- Population Tubulin-Different-Phenotype (%) [12]: 88%
- Total Cell Count [12]: 253

SMILES: Cn1c(-c2csc(C3CCN(CC4=NC5N=CC=CC5N4)CC3)n2)nc2ccccc21 (stereo not given) [BAY-070]
- Population Apoptotic (%) [3]: 66% and 86%
- Population Fragmented Nuclei (%) [3]: 30% and 26%
- Population Healthy Nuclei (%) [3]: 53% and 58%
- Population Hoechst High Intensity Objects (%) [3]: 11% and 14%
- Population Membrane Permeable-Phenotype (%) [3]: 12% and 9%
- Population Mitochondria Different-Phenotype (%) [3]: 4%
- Population Mitotic Cells (%) [3]: 33% and 13%
- Population Normal (%) [3]: 88% and 85%
- Population Pyknosed Nuclei (%) [3]: 15%
- Total Cell Count [3]: 238 and 282
- Population Fragmented Nuclei (%) [4]: 66% and 53%
- Population Healthy Nuclei (%) [4]: 21% and 36%
- Population Hoechst High Intensity Objects (%) [4]: 33% and 37%
- Population Membrane Permeable-Phenotype (%) [4]: 36% and 29%
- Population Normal (%) [4]: 66% and 62%
- Population Pyknosed Nuclei (%) [4]: 11% and 10%
- Total Cell Count [4]: 77 and 75
- Population Apoptotic (%) [7]: 51% and 62%
- Population Fragmented Nuclei (%) [7]: 23% and 16%
- Population Healthy Nuclei (%) [7]: 61% and 67%
- Population Hoechst High Intensity Objects (%) [7]: 10% and 13%
- Population Membrane Permeable-Phenotype (%) [7]: 9% and 8%
- Population Mitotic Cells (%) [7]: 48% and 37%
- Population Normal (%) [7]: 89% and 86%
- Population Pyknosed Nuclei (%) [7]: 15% and 16%
- Total Cell Count [7]: 222 and 285
- Population Fragmented Nuclei (%) [8]: 65% and 57%
- Population Healthy Nuclei (%) [8]: 23% and 30%
- Population Hoechst High Intensity Objects (%) [8]: 41% and 29%
- Population Membrane Permeable-Phenotype (%) [8]: 30% and 22%
- Population Mitotic Cells (%) [8]: 100% and 42%
- Population Normal (%) [8]: 58% and 70%
- Population Pyknosed Nuclei (%) [8]: 11%
- Population Tubulin-Different-Phenotype (%) [8]: 40% and 50%
- Total Cell Count [8]: 74 and 84
